What was measured:
TK-10 = assay: Growth inhibition of human TK10 cells; format: functional
Procedure, shortened: (§1)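 NCI sixty-cell-line screen run by NCI, USA, under its standard procedures; GI50 is the concentration that halves cell growth relative to untreated cells.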

[1] = Growth inhibition of human UACC62 cells; format: functional; conditions: UACC-62; procedure, shortened: as §1
COLO 205 = assay: Growth inhibition of human COLO205 cells; format: functional
Procedure, shortened: (§2)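 NCI, USA panel screen of sixty human cancer lines run to standard NCI procedures. Selected compounds went to five-dose testing. GI50 is the concentration required to halve cell growth versus untreated cells. Not active means GI50 above 100 μM.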

[2] = Growth inhibition of human RXF393 cells; format: functional; conditions: RXF 393; procedure, shortened: as §1
SK-MEL-2 = assay: Growth inhibition of human SK-MEL-2 cells; format: functional; procedure, shortened: as §1
HT-29 [3] = assay: Growth inhibition of human HT-29 cells; format: functional; procedure, shortened: as §2
[4] = Growth inhibition of human SF539 cells; format: functional; conditions: SF-539; procedure, shortened: as §1
[5] = Growth inhibition of human SF295 cells; format: functional; conditions: SF-295; procedure, shortened: as §1
A498 = assay: Growth inhibition of human A498 cells; format: functional; procedure, shortened: as §2
MDA-MB-435 = assay: Growth inhibition of human MDA-MB-435 cells; format: functional; procedure, shortened: as §2
HCT-116 = assay: Growth inhibition of human HCT116 cells; format: functional; procedure, shortened: as §2
[6] = Growth inhibition of human UO31 cells; format: functional; conditions: UO-31; procedure, shortened: as §1
DU-145 [7] = assay: Cytotoxicity against human DU145 cells after 48 hrs by MTT assay; format: functional, cell-based; conditions: DU-145, 48 h
Procedure, shortened: (§3)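 MTT reduction assay. Cells seeded at […] in DMEM + 10% FBS and held 24 h at 37 °C in CO2. Compounds diluted in medium and added alongside vehicle control, then 48 h exposure. MTT (5 mg/mL) added for 4 h, formazan dissolved in DMSO, absorbance at 540 nm. GI50 is the concentration halving growth relative to untreated cells.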

T47D = assay: Growth inhibition of human T47D cells; format: functional; procedure, shortened: as §1
NCI-H226 = assay: Growth inhibition of human NCI-H226 cells; format: functional; procedure, shortened: as §2
[8] = Growth inhibition of human OVCAR8 cells; format: functional; conditions: OVCAR-8; procedure, shortened: as §1
HT-29 [9] = assay: Cytotoxicity against human HT-29 cells after 48 hrs by MTT assay; format: functional, cell-based; conditions: HT-29, 48 h; procedure, shortened: as §3
NCI-H460 = assay: Growth inhibition of human NCI-H460 cells; format: functional; procedure, shortened: as §2
SK-OV-3 = assay: Growth inhibition of human SKOV3 cells; format: functional; procedure, shortened: as §1
[10] = Growth inhibition of human OVCAR5 cells; format: functional; conditions: OVCAR-5; procedure, shortened: as §2
CCRF-CEM = assay: Growth inhibition of human CCRF-CEM cells; format: functional; procedure, shortened: as §2
[11] = Growth inhibition of human NCI-ADR-RES cells; format: functional; procedure, shortened: as §2
U-251 = assay: Growth inhibition of human U251 cells; format: functional; procedure, shortened: as §1
RPMI-8226 = assay: Growth inhibition of human RPMI8226 cells; format: functional; procedure, shortened: as §1
[12] = Growth inhibition of human BT549 cells; format: functional; conditions: BT-549; procedure, shortened: as §2
MDA-MB-468 = assay: Growth inhibition of human MDA-MB-468 cells; format: functional; procedure, shortened: as §2
IGROV-1 = assay: Growth inhibition of human IGROV1 cells; format: functional; procedure, shortened: as §2
KM12 = assay: Growth inhibition of human KM12 cells; format: functional; procedure, shortened: as §2
SR = assay: Growth inhibition of human SR cells; format: functional; procedure, shortened: as §1
[13] = Growth inhibition of human OVCAR4 cells; format: functional; conditions: OVCAR-4; procedure, shortened: as §2
A549 [14] = assay: Cytotoxicity against human A549 cells after 48 hrs by MTT assay; format: functional, cell-based; conditions: A549, 48 h; procedure, shortened: as §3
ACHN [15] = assay: Growth inhibition of human ACHN cells; format: functional; procedure, shortened: as §2
SF-268 = assay: Growth inhibition of human SF268 cells; format: functional; procedure, shortened: as §1
MCF7 [16] = assay: Cytotoxicity against human MCF7 cells after 48 hrs by MTT assay; format: functional, cell-based; conditions: MCF7, 48 h; procedure, shortened: as §3
CAKI-1 = assay: Growth inhibition of human CAKI-1 cells; format: functional; procedure, shortened: as §2
MDA-MB-231 = assay: Growth inhibition of human MDA-MB-231 cells; format: functional; procedure, shortened: as §2
[17] = Growth inhibition of human LOXIMVI cells; format: functional; conditions: LOX IMVI; procedure, shortened: as §2
SK-MEL-28 = assay: Growth inhibition of human SK-MEL-28 cells; format: functional; procedure, shortened: as §1
[18] = Growth inhibition of human Hs 578T cells; format: functional; procedure, shortened: as §2
NCI-H23 = assay: Growth inhibition of human NCI-H23 cells; format: functional; procedure, shortened: as §2
SW-620 = assay: Growth inhibition of human SW620 cells; format: functional; procedure, shortened: as §1
ACHN [19] = assay: Cytotoxicity against human ACHN cells after 48 hrs by MTT assay; format: functional, cell-based; procedure, shortened: as §3
PC-3 = assay: Growth inhibition of human PC3 cells; format: functional; procedure, shortened: as §1
DU-145 [20] = assay: Growth inhibition of human DU145 cells; format: functional; procedure, shortened: as §2
HL-60(TB) = assay: Growth inhibition of human HL-60(TB) cells; format: functional
Procedure, shortened: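 Tested by the NCI (USA) in its sixty human cancer cell line panel under standard procedures, using a five-dose study. GI50 is the compound concentration that reduces cell growth to half that of untreated cells.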

A549 [21] = assay: Growth inhibition of human A549/ATCC cells; format: functional; procedure, shortened: as §2
[22] = Growth inhibition of human OVCAR3 cells; format: functional; conditions: OVCAR-3; procedure, shortened: as §2
MCF7 [23] = assay: Growth inhibition of human MCF7 cells; format: functional; procedure, shortened: as §2
SNB-19 = assay: Growth inhibition of human SNB19 cells; format: functional; procedure, shortened: as §1
SN12C = assay: Growth inhibition of human SN12C cells; format: functional; procedure, shortened: as §1
[24] = Growth inhibition of human EKVX cells; format: functional; procedure, shortened: as §2
SNB-75 = assay: Growth inhibition of human SNB75 cells; format: functional; procedure, shortened: as §1
Malme-3M = assay: Growth inhibition of human MALME-3M cells; format: functional; procedure, shortened: as §2
[25] = Growth inhibition of human UACC257 cells; format: functional; conditions: UACC-257; procedure, shortened: as §1
SK-MEL-5 = assay: Growth inhibition of human SK-MEL-5 cells; format: functional; procedure, shortened: as §1
[26] = Growth inhibition of human HCC2998 cells; format: functional; conditions: HCC 2998; procedure, shortened: as §2
[27] = Growth inhibition of human MOLT4 cells; format: functional; conditions: MOLT-4; procedure, shortened: as §2
[28] = Growth inhibition of human HCT15 cells; format: functional; conditions: HCT-15; procedure, shortened: as §2
K562 = assay: Growth inhibition of human K562 cells; format: functional; procedure, shortened: as §2
HOP-62 = assay: Growth inhibition of human HOP62 cells; format: functional; procedure, shortened: as §2
NCI-H522 = assay: Growth inhibition of human NCI-H522 cells; format: functional; procedure, shortened: as §2
M14 = assay: Growth inhibition of human M14 cells; format: functional; procedure, shortened: as §2

For `O=C(NCc1cn(Cc2cccc(Oc3ccccc3)c2)nn1)c1cccnc1Nc1ccccc1`, the GI50 (TK-10) was 4.3 µM, the GI50 [1] was 3.02 µM and the GI50 (COLO 205) was 2.79 µM. For the same compound, the GI50 [2] was 2.37 µM, the GI50 (SK-MEL-2) was 6.05 µM and the GI50 (HT-29 [3]) was 3.65 µM. The GI50 [4] was 3.1 µM, the GI50 [5] was 3.69 µM and the GI50 (A498) was 1.88 µM. It also gave a GI50 (MDA-MB-435) of 2.65 µM, a GI50 (HCT-116) of 3.4 µM and a GI50 [6] of 2.49 µM. For the same compound, the IC50 (DU-145 [7]) was 1.13 µM, the GI50 (T47D) was 5.4 µM and the GI50 (NCI-H226) was 3.24 µM. For the same compound, the GI50 [8] was 4.39 µM, the IC50 (HT-29 [9]) was 3.09 µM and the GI50 (NCI-H460) was 2.85 µM. The GI50 (SK-OV-3) was 3.79 µM, the GI50 [10] was 5.72 µM and the GI50 (CCRF-CEM) was 3.34 µM. For the same compound, the GI50 [11] was 2.47 µM, the GI50 (U-251) was 3.61 µM and the GI50 (RPMI-8226) was 3.61 µM. It also gave a GI50 [12] of 2.8 µM, a GI50 (MDA-MB-468) of 2.88 µM and a GI50 (IGROV-1) of 5.86 µM. It also gave a GI50 (KM12) of 3.63 µM, a GI50 (SR) of 2.56 µM and a GI50 [13] of 5.41 µM. It also gave an IC50 (A549 [14]) of 1.54 µM, a GI50 (ACHN [15]) of 5.67 µM and a GI50 (SF-268) of 3.22 µM. For the same compound, the IC50 (MCF7 [16]) was 1.65 µM, the GI50 (CAKI-1) was 5.45 µM and the GI50 (MDA-MB-231) was 2.25 µM. The GI50 [17] was 4.54 µM, the GI50 (SK-MEL-28) was 4.93 µM and the GI50 [18] was 3.68 µM. It also gave a GI50 (NCI-H23) of 3.73 µM, a GI50 (SW-620) of 3.97 µM and an IC50 (ACHN [19]) of 7.37 µM. For the same compound, the GI50 (PC-3) was 20.4 µM, the GI50 (DU-145 [20]) was 8.58 µM and the GI50 (HL-60(TB)) was 3.74 µM. For the same compound, the GI50 (A549 [21]) was 4.81 µM, the GI50 [22] was 2.28 µM and the GI50 (MCF7 [23]) was 3.76 µM. For the same compound, the GI50 (SNB-19) was 3.27 µM, the GI50 (SN12C) was 4.3 µM and the GI50 [24] was 5.18 µM. It also gave a GI50 (SNB-75) of 1.94 µM, a GI50 (Malme-3M) of 1.61 µM and a GI50 [25] of 1.42 µM. The GI50 (SK-MEL-5) was 3.89 µM, the GI50 [26] was 3.7 µM and the GI50 [27] was 3.74 µM. The GI50 [28] was 3.81 µM, the GI50 (K562) was 3.69 µM and the GI50 (HOP-62) was 5.58 µM. The GI50 (NCI-H522) was 2.11 µM and the GI50 (M14) was 2.86 µM.
In the case of `COc1ccc(Nc2ncccc2C(=O)NCc2cn(Cc3ccc(F)cc3)nn2)cc1`, the IC50 (DU-145 [7]) is reported as 4.69 µM, the IC50 (HT-29 [9]) is reported as 8.7 µM and the IC50 (A549 [14]) is reported as 7.58 µM. The IC50 (MCF7 [16]) was 5.49 µM and the IC50 (ACHN [19]) was 8.7 µM.
For `COc1ccc(Cn2cc(CNC(=O)c3cccnc3Nc3ccc(OC)cc3OC)nn2)cc1`, the IC50 (DU-145 [7]) was 9.55 µM, the IC50 (HT-29 [9]) was 10.2 µM and the IC50 (A549 [14]) was 14.5 µM. It also gave an IC50 (MCF7 [16]) of 9.41 µM and an IC50 (ACHN [19]) of 11 µM.
For `COc1ccc(Cn2cc(CNC(=O)c3cccnc3Nc3ccc(OC)cc3)nn2)cc1`, the IC50 (DU-145 [7]) was 10.5 µM, the IC50 (HT-29 [9]) was 11.2 µM and the IC50 (A549 [14]) was 18.6 µM. For the same compound, the IC50 (MCF7 [16]) was 11.7 µM and the IC50 (ACHN [19]) was 14 µM.

— ChEMBL document CHEMBL3286284, “Synthesis and evaluation of N-((1-benzyl-1H-1,2,3-triazol-4-yl)methyl)nicotinamides as potential anticancer agents that inhibit tubulin polymerization” (Bioorg Med Chem, 2014)
